From ChEMBL document CHEMBL2417498, “Design and synthesis of 6,7-methylenedioxy-4-substituted phenylquinolin-2(1H)-one derivatives as novel anticancer agents that induce apoptosis with cell cycle arrest at G2/M phase” (Bioorg Med Chem, 2013)
Active and inactive are the calls of the source. The rule behind the calls is not given here.

What was measured:
[1] = Cell cycle arrest in human H460 cells assessed as accumulation at S phase at 5 uM after 24 hrs by propidium iodide staining-based FACS analysis (reference value: 43.08%); format: functional; settings: NCI-H460
Procedure, shortened: (§1)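 H460 cells treated 24 h with 1.0, 2.5 or 5.0 µM; washed in PBS, fixed overnight in 70% ice-cold ethanol at −20 °C, stained 30 min in the dark with 0.1% Triton X-100, 0.2 mg/mL RNase and 20 µg/mL propidium iodide; DNA content by flow cytometry, phase distribution from histogram modelling.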

HL-60 [2] = assay: Decrease in cyclin B1 expression in human HL60 cells at 0.25 to 1 uM after 24 hrs by Western blot analysis; format: functional, cell-based
Procedure, shortened: (§2)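 HL-60 cells treated 24 h at the indicated concentrations, harvested, lysed (30 min on ice, 12,000 g spin), protein by Bradford; samples run on 10% SDS-PAGE, transferred to nitrocellulose, immunodetected by chemiluminescence.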

[3] = Cell cycle arrest in human H460 cells assessed as accumulation at G2/M phase at 5 uM after 24 hrs by propidium iodide staining-based FACS analysis (reference value: 10.73%); format: functional; settings: NCI-H460; procedure, shortened: as §1
[4] = Cell cycle arrest in human H460 cells assessed as accumulation at G0/G1 phase at 2.5 uM after 24 hrs by propidium iodide staining-based FACS analysis (reference value: 46.19%); format: functional; settings: NCI-H460; procedure, shortened: as §1
COLO 205 = assay: Cytotoxicity against human COLO205 cells after 48 hrs by MTT assay; format: functional, cell-based; settings: COLO 205, 48 h
Procedure, shortened: (§3)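 Log-phase tumour cells grown in RPMI-1640 with 10% FBS, penicillin/streptomycin and 1% L-glutamine at 37 °C, 5% CO2. Cells treated with vehicle or a range of concentrations for 48 h. Growth measured by MTT reduction, absorbance at 570 nm. IC50 is the concentration giving 50% proliferation inhibition, from 3 independent experiments.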

HL-60 [5] = assay: Cell cycle arrest in human HL60 cells assessed as accumulation at G0/G1 phase at 0.5 uM after 24 hrs by propidium iodide staining-based FACS analysis (reference value: 39.80%); format: functional
HL-60 [6] = assay: Cytotoxicity against human HL60 cells after 48 hrs by MTT assay; format: functional, cell-based; settings: HL-60, 48 h; procedure, shortened: as §3
HL-60 [7] = assay: Decrease in CDK1 expression in human HL60 cells after 24 hrs by Western blot analysis; format: functional, cell-based; procedure, shortened: as §2
A498 = assay: Cytotoxicity against human A498 cells after 48 hrs by MTT assay; format: functional, cell-based; settings: A498, 48 h; procedure, shortened: as §3
[8] = Cell cycle arrest in human H460 cells assessed as accumulation at sub G1 phase at 5 uM after 24 hrs by propidium iodide staining-based FACS analysis (reference value: 3.07%); format: functional; settings: NCI-H460; procedure, shortened: as §1
HL-60 [9] = assay: Cell cycle arrest in human HL60 cells assessed as accumulation at S phase at 0.5 uM after 24 hrs by propidium iodide staining-based FACS analysis (reference value: 49.69%); format: functional
NCI-H460 [10] = assay: Induction of apoptosis in human H460 cells assessed as appearance of nuclear fragmentation at 1 to 5 uM after 24 hrs by Hoechst 33258 staining-based microscopy; format: functional, cell-based
Procedure, shortened: (§4)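 H460 plated at 5×10⁴ cells/well and incubated 24 h with 1.0, 2.5 or 5.0 µM; stained with 5 µg/mL Hoechst 33258 for 10 min, washed twice in PBS, fixed in 4% paraformaldehyde 10 min at 25 °C; nuclei scored for chromatin condensation, fragmentation and apoptotic bodies by fluorescence microscopy; 0.1% DMSO control.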

HL-60 [11] = assay: Cell cycle arrest in human HL60 cells assessed as accumulation at G2/M phase at 1 uM after 24 hrs by propidium iodide staining-based FACS analysis (reference value: 10.51%); format: functional
HL-60 [12] = assay: Increase in cyclin B1 expression in human HL60 cells at 0.25 to 1 uM after 24 hrs by Western blot analysis; format: functional, cell-based; procedure, shortened: as §2
[13] = Cytotoxicity against human H460 cells after 48 hrs by MTT assay; format: functional, cell-based; settings: NCI-H460, 48 h; procedure, shortened: as §3
[14] = Cell cycle arrest in human H460 cells assessed as accumulation at G0/G1 phase at 5 uM after 24 hrs by propidium iodide staining-based FACS analysis (reference value: 46.19%); format: functional; settings: NCI-H460; procedure, shortened: as §1
[15] = Cell cycle arrest in human H460 cells assessed as accumulation at S phase at 1 uM after 24 hrs by propidium iodide staining-based FACS analysis (reference value: 43.08%); format: functional; settings: NCI-H460; procedure, shortened: as §1
SK-OV-3 = assay: Cytotoxicity against human SKOV3 cells after 48 hrs by MTT assay; format: functional, cell-based; settings: SK-OV-3, 48 h; procedure, shortened: as §3
HL-60 [16] = assay: Cell cycle arrest in human HL60 cells assessed as accumulation at S phase at 1 uM after 24 hrs by propidium iodide staining-based FACS analysis (reference value: 49.69%); format: functional
HL-60 [17] = assay: Induction of apoptosis in human HL60 cells assessed as caspase3 cleavage at 0.25 to 1 uM by Western blot analysis; format: functional, cell-based; procedure, shortened: as §2
HL-60 [18] = assay: Cell cycle arrest in human HL60 cells assessed as accumulation at G2/M phase at 0.25 uM after 24 hrs by propidium iodide staining-based FACS analysis (reference value: 10.51%); format: functional
HL-60 [19] = assay: Induction of apoptosis in human HL60 cells assessed as chromatin condensation at 0.25 to 1 uM after 24 hrs by Hoechst 33258 staining-based microscopy; format: functional, cell-based
Procedure, shortened: (§5)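 HL-60 seeded at 1×10⁵ cells/well, treated 24 h with 0.25, 0.5 or 1.0 µM; nuclei stained 10 min with 5 µg/mL Hoechst 33258, PBS-washed twice, fixed 10 min in 4% PFA at 25 °C; apoptotic morphology imaged by fluorescence microscopy against 0.1% DMSO-treated cells.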

NCI-H460 [20] = assay: Induction of apoptosis in human H460 cells assessed as chromatin condensation at 1 to 5 uM after 24 hrs by Hoechst 33258 staining-based microscopy; format: functional, cell-based; procedure, shortened: as §4
HL-60 [21] = assay: Cell cycle arrest in human HL60 cells assessed as accumulation at S phase at 0.25 uM after 24 hrs by propidium iodide staining-based FACS analysis (reference value: 49.69%); format: functional
[22] = Cytotoxicity against human Hep3B cells after 48 hrs by MTT assay; format: functional, cell-based, Hep 3B2
Procedure, shortened: (§6)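 Detroit 551 normal skin cells and Hep 3B hepatoma cells grown in DMEM with 10% FBS, penicillin/streptomycin and 1% L-glutamine at 37 °C, 5% CO2. Log-phase cells treated with vehicle or a range of concentrations for 48 h. MTT reduction read at 570 nm. IC50 (50% proliferation inhibition) taken from 3 independent experiments.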

MCF7 = assay: Cytotoxicity against human MCF7 cells after 48 hrs by MTT assay; format: functional, cell-based; settings: MCF7, 48 h; procedure, shortened: as §3
Detroit 551 = assay: Cytotoxicity against human Detroit 551 cells after 48 hrs by MTT assay; format: cell-based; settings: Detroit 551, 48 h; procedure, shortened: as §6
HL-60 [23] = assay: Cell cycle arrest in human HL60 cells assessed as accumulation at G2/M phase at 0.5 uM after 24 hrs by propidium iodide staining-based FACS analysis (reference value: 10.51%); format: functional
HL-60 [24] = assay: Induction of apoptosis in human HL60 cells assessed as appearance of apoptotic bodies at 0.25 to 1 uM after 24 hrs by Hoechst 33258 staining-based microscopy; format: functional, cell-based; procedure, shortened: as §5
HL-60 [25] = assay: Cell cycle arrest in human HL60 cells assessed as accumulation at G0/G1 phase at 0.25 uM after 24 hrs by propidium iodide staining-based FACS analysis (reference value: 39.80%); format: functional

## COc1ccc(-c2cc(=O)[nH]c3cc4c(cc23)OCO4)c(OC)c1
[1]
  Activity: 22.4%
HL-60 [2]
  Activity: Active
[3]
  Activity: 68.2%
[4]
  Activity: 9.6%
COLO 205
  IC50: 7.4 µM
HL-60 [5]
  Activity: 44.82%
HL-60 [6]
  IC50: 0.4 µM
HL-60 [7]
  Activity: Dose-dependent effect
A498
  IC50: 48 µM
[8]
  Activity: 11.2%
HL-60 [9]
  Activity: 30.16%
NCI-H460 [10]
  Activity: Active
HL-60 [11]
  Activity: 40.54%
HL-60 [12]
  Activity: Active
[13]
  IC50: 0.9 µM
[14]
  Activity: 9.37%
[15]
  Activity: 44.1%
SK-OV-3
  IC50: 0.4 µM
HL-60 [16]
  Activity: 46.99%
HL-60 [17]
  Activity: Active
HL-60 [18]
  Activity: 11.87%
HL-60 [19]
  Activity: Active
NCI-H460 [20]
  Activity: Active
HL-60 [21]
  Activity: 46.76%
[22]
  IC50: 1 µM
MCF7
  IC50: 6 µM
Detroit 551
  IC50: > 25 µM
HL-60 [23]
  Activity: 25.02%
HL-60 [24]
  Activity: Active
HL-60 [25]
  Activity: 41.36%
